Data set [1] has as its system HCT-116. The experiment in a line: Induction of apoptosis in human HCT116 cells assessed as early apoptotic cells at 10 uM after 24 hrs by annexin V-FITC/propidium iodide staining based flow cytometry (reference value: 1%). It is filed as functional.
In another data set the test system is T-24. In words: Cytotoxicity against human T24 cells assessed as reduction in cell viability incubated for 72 hrs by MTT assay. It is filed as functional, cell-based. Particulars: T-24, 72 h. In short, it runs like this: (§1)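 About 5 × 10³ cells/well, seeded overnight at 37 °C, 5% CO₂, in DMEM or RPMI-1640 with 10% FBS and antibiotics. DMSO-dissolved compounds diluted in medium, exposure 72 h.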
In general terms: Tetrazolium dyes change colour on reduction, which living cells bring about.

Data set [2] relates to HCT-116. The experiment in a line: Effect on Wnt/beta-Catenin signaling in human HCT116 cells assessed as reduction in c-Myc mRNA level at 20 uM after 24 hrs by RT-qPCR analysis. Type of data set: functional, cell-based. In short, it runs like this: (§2)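 HCT-116 cells treated 24 h; total RNA by TRIZOL, one-step RT-qPCR: 55 °C 10 min, 95 °C 1 min, then 39 cycles of 95 °C 10 s and 60 °C 30 s, with melting-curve and no-template controls. β-Actin as internal standard; relative expression by 2^−ΔΔCt, mean ± SD (n = 3).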

Data set [3] deals with HCT-116. The experiment in a line: Induction of apoptosis in human HCT116 cells assessed as increase in Bax protein expression at 20 uM incubated for 24 hrs by Western blot analysis. It is filed as functional, cell-based. In short, it runs like this:
(§3)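 HCT-116 cells at 2 × 10⁵ cells/mL in DMEM/10% FBS, grown 12 h at 37 °C, then treated 24 h (vehicle DMSO). Lysates quantified by BCA, run on 10% SDS-PAGE, PVDF transfer, blocked in 5% milk/TBST, primary antibodies 4 °C overnight, HRP secondary 2 h, chemiluminescent detection; normalized to β-actin, n = 3.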
Background: Immunoblotting shows a protein as a band on a membrane.

Data set [4] can be described thus: Thermodynamic solubility of the compound in phosphate buffer at pH 6.8 after overnight incubation by shake flask method. Type of data set: physicochemical. Particulars: read-out: Therm_solubility. In short, it runs like this:
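Shake-flask method: solid added to pH 6.8 phosphate buffer at nominal 2 mg/mL, sonicated 10 min, shaken overnight 800 rpm at room temperature; phases separated by centrifugation 5000 rpm 20 min before supernatant quantitation.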

Data set [5] has as its target T1, Dual specificity protein kinase CLK2 (Homo sapiens, UniProt P49760). In words: Inhibition of CLK2 (unknown origin) assessed as residual activity at 1 uM relative to control. In short, it runs like this: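 Single-concentration screen at 1 μmol/L against a panel of 208 kinases, run as a commercial service; activity expressed relative to control.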
Target sequence in this assay (P49760 whole entry, looked up): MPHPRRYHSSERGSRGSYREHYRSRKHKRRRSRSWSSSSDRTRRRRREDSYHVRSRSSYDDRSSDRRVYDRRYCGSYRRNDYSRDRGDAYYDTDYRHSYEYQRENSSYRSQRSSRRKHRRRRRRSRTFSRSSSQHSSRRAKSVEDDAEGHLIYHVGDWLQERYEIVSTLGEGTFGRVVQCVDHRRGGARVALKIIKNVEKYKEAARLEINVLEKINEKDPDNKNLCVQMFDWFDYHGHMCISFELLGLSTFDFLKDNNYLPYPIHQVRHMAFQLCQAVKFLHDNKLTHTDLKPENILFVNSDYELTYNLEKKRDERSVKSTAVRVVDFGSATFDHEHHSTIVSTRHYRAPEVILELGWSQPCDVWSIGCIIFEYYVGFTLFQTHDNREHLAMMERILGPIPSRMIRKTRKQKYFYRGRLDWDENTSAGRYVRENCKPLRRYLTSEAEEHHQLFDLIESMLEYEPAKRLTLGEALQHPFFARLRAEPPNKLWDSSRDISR
Data set [6] has as its system HCT-116. The experiment in a line: Cytotoxicity against human HCT-116 cells assessed as reduction in cell viability incubated for 72 hrs by MTT assay. It is filed as functional, cell-based. Particulars: HCT-116, 72 h. In short, it runs like this:
as §1

Data set [7] deals with HCT-116. In words: Inhibition of cell stemness in human HCT116 cells assessed as reduction in number of tumor spheres at 5 uM after 10 days by microscopic analysis. Type of data set: functional, cell-based. The following applies: time 10.0 day. In short, it runs like this: (§4)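 Sorted ALDH⁺ HCT-116 cells, 800/well, in serum-free DMEM with B27 (1:50), EGF 20 ng/mL, β-FGF 10 ng/mL; co-incubated with compound (5 μM) or DMSO vehicle for 10 days; sphere number, diameter and morphology scored from microscopy images; mean ± SD, n = 3.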

Data set [8] deals with HCT-116. In words: Induction of apoptosis in human HCT116 cells assessed as reduction in Bcl2 protein expression at 20 uM incubated for 24 hrs by Western blot analysis. Type of data set: functional, cell-based. In short, it runs like this:
as §3

In data set [9] the test system is HCT-116. In words: Inhibition of cell stemness in human HCT116 cells assessed as morphological alterations at 5 uM after 10 days by microscopic analysis. It is filed as functional, cell-based. Particulars: time 10.0 day. In short, it runs like this:
as §4

Data set [10] relates to HCT-116. In words: Effect on Wnt/beta-Catenin signaling in human HCT116 cells assessed as reduction in S100A4 mRNA level at 20 uM after 24 hrs by RT-qPCR analysis. It is filed as functional, cell-based. In short, it runs like this:
as §2
On the technique in general: In qPCR the cycle at which signal appears reflects the starting amount.

Data set [11] has as its target T1, Dual specificity protein kinase CLK2. The experiment in a line: Inhibition of human CLK2 incubated for 2 hrs.
Target sequence in this assay (P49760 whole entry): as the sequence (P49760 whole entry, looked up) above
In data set [12] the test system is HCT-116. The experiment in a line: Inhibition of cell stemness in human HCT116 cells assessed as inhibition of CD44+/CD133+ expression at 20 uM after 24 hrs by flow cytometry analysis. It is filed as functional. In short, it runs like this: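 ALDH⁺ HCT-116 subpopulation sorted by flow cytometry; 2 × 10⁵ cells/well seeded overnight at 37 °C, 5% CO₂; treated 20 μM for 24 h (vehicle DMSO); stained with PE anti-CD133 and FITC anti-CD44 30 min; CD44⁺/CD133⁺ read by flow cytometry.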

A short description of data set [13]: Clearance in Sprague-Dawley rat at 25 mg/kg, po measured up to 48 hrs by LC-MS/MS analysis. Type of data set: ADME, organism-based. Particulars: in vivo. In short, it runs like this:
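Overnight-fasted male SD rats (about 250−270 g), three per group, single oral 25 mg/kg; test compound suspended in 5% CMC-Na, control as sodium salt in phosphate buffer. Blood sampled 0.25–48 h, plasma by centrifugation, stored −40 °C, quantified by LC−MS/MS against plasma standard curve (3–3000 ng/mL) with internal standard; model-fitted PK parameters.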

Data set [14] addresses T2, Aldehyde dehydrogenase 1A1 (Homo sapiens) (UniProt P00352).
T2 sequence (whole entry): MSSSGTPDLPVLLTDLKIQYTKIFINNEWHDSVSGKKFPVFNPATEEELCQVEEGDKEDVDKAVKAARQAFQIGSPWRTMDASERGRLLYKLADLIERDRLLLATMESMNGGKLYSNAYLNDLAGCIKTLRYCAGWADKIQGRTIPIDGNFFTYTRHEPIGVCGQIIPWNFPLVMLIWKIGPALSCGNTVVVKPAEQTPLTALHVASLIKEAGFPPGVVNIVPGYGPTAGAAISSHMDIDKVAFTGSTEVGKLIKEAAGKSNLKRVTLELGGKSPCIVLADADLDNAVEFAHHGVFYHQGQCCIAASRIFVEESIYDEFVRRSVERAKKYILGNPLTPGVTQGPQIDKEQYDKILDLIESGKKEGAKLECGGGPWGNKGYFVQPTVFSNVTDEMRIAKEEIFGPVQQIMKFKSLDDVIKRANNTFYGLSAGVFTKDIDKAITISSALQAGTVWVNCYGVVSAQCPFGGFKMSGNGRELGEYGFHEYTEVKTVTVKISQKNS
In words: Inhibition of ALDH1A1 in human HCT116 cells assessed as reduction in mRNA transcriptional level at 20 uM after 24 hrs by RT-qPCR analysis. Type of data set: cell-based. The following applies: HCT-116. In short, it runs like this:
as §2

For data set [15], the system named is HCT-116. The experiment in a line: Inhibition of cell invasion in human HCT-116 cells at 5 uM after 24 hrs by crystal violet staining based inverted microscopic analysis. Type of data set: functional. In short, it runs like this: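 Transwell chambers ([…]); 1 × 10⁵ HCT-116 cells in serum-free medium in upper compartment, DMEM + 10% FBS as chemoattractant below; treated 24 h (vehicle DMSO); non-invading cells swabbed off, lower-surface cells crystal violet stained 30 min, counted by inverted microscope; mean ± SD, n = 3.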

Values after ≈ are worked out from the molar mass of the structure shown. Active and inactive are the calls of the source. The rule behind the calls is not given here.

One may read the IC50 as the midpoint of a concentration-inhibition curve. As usually defined, the inhibition is the percentage by which the read-out fell short of the control. In general, CL/F refers to clearance divided by bioavailability, as obtained after extravascular dosing. For the molecule `O=C(NCCO)c1ccc2c(c1)nc(Nc1cccc(Cl)c1)c1ccncc12`, the Activity in the data set with HCT-116 [1] is 12.6%; in data set [5], 22.1%. Also, the values for the IC50 (in the data set on T-24; in the data set on HCT-116 [6]; in [11]) were 6.1 µM, 3.07 µM and 0.0327 µM, respectively. The result with HCT-116 [2], with HCT-116 [3], in the data set on HCT-116 [8], in the data set on HCT-116 [10] and with HCT-116 [15] was Active. Further, in data set [4], the solubility thermodynamic worked out at 0.89 µg/mL (≈ 2.27 µM). Also, the inhibition result (in the data set on HCT-116 [7]; in the data set on HCT-116 [9]; in data set [14]) was “Active” each time. Besides, the inhibition at 20 µM with HCT-116 [12] stood at 84%. The molecule also gave a CL/F in data set [13] of 10 mL/min/kg.

The values are drawn from ChEMBL document CHEMBL4808178 (J Med Chem, 2021).
